Data taken from ChEMBL document CHEMBL4038330, “Discovery of Potent Orally Active Protease-Activated Receptor 1 (PAR1) Antagonists Based on Andrographolide” (J Med Chem, 2017).
pIC50: −log10 of the molar value.

The compounds below were run against T1, Proteinase-activated receptor 1 (Homo sapiens, UniProt P25116) (assay: Antagonist activity at human PAR1 expressed in HEK293 cells co-expressing Galpha15 assessed as inhibition of haTRAP-induced calcium mobilization preincubated for 15 mins followed by haTRAP addition by calcium-4 dye based FLIPR assay). Conditions: not given.
T1 sequence (P25116 whole entry): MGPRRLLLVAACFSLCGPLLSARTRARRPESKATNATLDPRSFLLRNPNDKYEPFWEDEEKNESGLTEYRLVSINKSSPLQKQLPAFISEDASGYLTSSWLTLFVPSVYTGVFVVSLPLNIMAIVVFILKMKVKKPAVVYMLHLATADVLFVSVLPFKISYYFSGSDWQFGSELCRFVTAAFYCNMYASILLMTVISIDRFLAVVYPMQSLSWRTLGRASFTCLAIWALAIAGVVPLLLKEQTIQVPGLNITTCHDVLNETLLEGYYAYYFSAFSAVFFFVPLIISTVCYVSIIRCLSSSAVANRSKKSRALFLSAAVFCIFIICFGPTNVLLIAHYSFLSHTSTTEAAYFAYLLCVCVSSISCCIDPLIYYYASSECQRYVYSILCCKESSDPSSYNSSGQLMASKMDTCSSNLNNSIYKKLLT
Format: functional, cell-based

Point of comparison: `C[C@]1(CO)[C@H]2CC[C@](C)(O)[C@@H](/C=C/c3ccc(-c4cccc(F)c4)cn3)[C@]2(C)CC[C@H]1O`, pIC50 4.26. Against it:
- CCCC(=O)O[C@@H]1CC[C@@]2(C)[C@H](/C=C/c3ccc(-c4cccc(F)c4)cn3)[C@@]3(CC[C@@H]2[C@]1(C)C(=O)OC)CO3 — lower, < 4.00
- C[C@]1(/C=C/c2ccc(-c3cccc(F)c3)cn2)[C@H]2CC[C@@H]3COC(=O)[C@H]3[C@]2(C)CC[C@@H]1O — 0.46 log units higher, 4.72
- C[C@@]1(/C=C/c2ccc(-c3cccc(F)c3)cn2)[C@@H](OC(N)=O)CC[C@@]2(C)[C@@H]3C(=O)OC[C@H]3CC[C@H]12 — 0.44 log units higher, 4.70
- C[C@@]1(C=O)[C@H](O)CC[C@@]2(C)[C@H](/C=C/c3ccc(-c4cccc(F)c4)c[n+]3[O-])[C@@]3(CC[C@H]12)CO3 — lower, < 4.00
- CC1(C)OC[C@@]2(C)[C@H]3CC[C@@]4(CO4)[C@@H](/C=C/c4ccc(-c5cccc(C(F)(F)F)c5)cn4)[C@]3(C)CC[C@H]2O1 — lower, < 4.00
- CC1CC[C@@H]2C(C)(C)[C@H](OC(N)=O)CC[C@@]2(C)[C@@H]1/C=C/c1ccc(-c2cccc(F)c2)cn1 (single isomer, unassigned) — 0.23 log units higher, 4.49
- C[C@]1(/C=C/c2ccc(-c3cccc(F)c3)cn2)[C@@H](OC(N)=O)CC[C@@]2(C)[C@@H]3C(=O)OC[C@H]3CC[C@H]12 — lower, < 4.00
- CC(=O)O[C@@H]1CC[C@@]2(C)[C@H](/C=C/c3ccc(-c4cccc(F)c4)cn3)C(C)CC[C@@H]2C1(C)C (single isomer, unassigned) — lower, < 4.00
- C[C@]1(/C=C/c2ccc(-c3cccc(F)c3)cn2)[C@H](O)CC[C@@]2(C)[C@@H]3C(=O)OC[C@H]3CC[C@H]12 — lower, < 4.00
- CNC[C@@]1(C)[C@H]2CC[C@@]3(CO3)[C@@H](/C=C/c3ccc(-c4cccc(F)c4)cn3)[C@]2(C)CC[C@H]1O — 0.51 log units higher, 4.77
- CCCC(=O)O[C@@H]1CC[C@@]2(C)[C@H](/C=C/c3ccc(-c4cccc(F)c4)cn3)[C@@H](C)CC[C@@H]2C1(C)C — lower, < 4.00
- CC(=O)O[C@H]1CC[C@@]2(C)[C@@H]3C(=O)OC[C@H]3CC[C@@H]2[C@]1(C)/C=C/c1ccc(-c2cccc(F)c2)cn1 — lower, < 4.00
- CC(=O)O[C@@H]1CC[C@@]2(C)[C@@H]3C(=O)OC[C@H]3CC[C@@H]2[C@]1(C)/C=C/c1ccc(-c2cccc(F)c2)cn1 — lower, < 4.00
- C[C@]1(C=O)[C@H](O)CC[C@@]2(C)[C@H](/C=C/c3ccc(-c4cccc(F)c4)c[n+]3[O-])[C@@]3(CC[C@H]12)CO3 — lower, < 4.00
- CCCC(=O)O[C@@H]1CC[C@@]2(C)[C@@H]3C(=O)OC[C@H]3CC[C@@H]2[C@@]1(C)/C=C/c1ccc(-c2cccc(F)c2)cn1 — lower, < 4.00
- C[C@]1(CO)[C@H]2CC[C@@]3(CO3)[C@@H](/C=C/c3ccc(-c4cccc(C(F)(F)F)c4)cn3)[C@]2(C)CC[C@H]1O — 0.76 log units higher, 5.02
- C[C@@]1(/C=C/c2ccc(-c3cccc(F)c3)cn2)[C@H]2CC[C@@H]3COC(=O)[C@H]3[C@]2(C)CC[C@H]1OS(C)(=O)=O — lower, < 4.00
- C[C@@]1(/C=C/c2ccc(-c3cccc(F)c3)cn2)[C@H](O)CC[C@@]2(C)[C@@H]3C(=O)OC[C@H]3CC[C@H]12 — lower, < 4.00
- CCOC(=O)O[C@@H]1CC[C@@]2(C)[C@H](/C=C/c3ccc(-c4cccc(F)c4)cn3)[C@@H](C)CC[C@@H]2C1(C)C — lower, < 4.00
- C[C@]1(CO)[C@H]2CC[C@@]3(CO3)[C@@H](CCc3ccc(-c4cccc(F)c4)cn3)[C@]2(C)CC[C@H]1O — 0.59 log units higher, 4.85
- COC(=O)[C@]1(C)[C@H](OC(N)=O)CC[C@@]2(C)[C@H](/C=C/c3ccc(-c4cccc(F)c4)cn3)[C@@]3(CC[C@@H]21)CO3 — 0.80 log units higher, 5.06
- C[C@@]12CC[C@@H](O)[C@@](C)(C3SCCS3)[C@H]1CCC(C1SCCS1)[C@H]2/C=C/c1ccc(-c2cccc(F)c2)cn1 (single isomer, unassigned) — lower, < 4.00
- CC(=O)O[C@@H]1CC[C@@]2(C)[C@@H]3C(=O)OC[C@H]3CC[C@@H]2[C@@]1(C)/C=C/c1ccc(-c2cccc(F)c2)cn1 — lower, < 4.00
- C[C@]1(CO)[C@H]2CC[C@@]3(CO3)[C@@H](CCc3ccc(-c4cccc(C(F)(F)F)c4)cn3)[C@]2(C)CC[C@H]1O — 0.74 log units higher, 5.00
- CCCC(=O)O[C@H]1CC[C@@]2(C)[C@@H]3C(=O)OC[C@H]3CC[C@@H]2[C@]1(C)/C=C/c1ccc(-c2cccc(F)c2)cn1 — lower, < 4.00
- CC1(C)OC[C@@]2(C)[C@H]3CC[C@@]4(CO4)[C@@H](/C=C/c4ccc(-c5cccc(F)c5)cn4)[C@]3(C)CC[C@H]2O1 — lower, < 4.00
- COC[C@@]1(C)[C@H]2CC[C@@]3(CO3)[C@@H](/C=C/c3ccc(-c4cccc(F)c4)cn3)[C@]2(C)CC[C@H]1O — 0.83 log units higher, 5.09
- C[C@@]1(/C=C/c2ccc(-c3cccc(F)c3)cn2)[C@H]2CC[C@@H]3COC(=O)[C@H]3[C@]2(C)CC[C@H]1OC(N)=O — 0.66 log units higher, 4.92
- CC1CC[C@@H]2C(C)(C)[C@H](OS(C)(=O)=O)CC[C@@]2(C)[C@@H]1/C=C/c1ccc(-c2cccc(F)c2)cn1 (single isomer, unassigned) — 0.20 log units lower, 4.06
- COC(=O)[C@]1(C)[C@H](OC(C)=O)CC[C@@]2(C)[C@H](/C=C/c3ccc(-c4cccc(F)c4)cn3)[C@@]3(CC[C@@H]21)CO3 — lower, < 4.00
- C[C@@]1(C=O)[C@H](O)CC[C@@]2(C)[C@H](/C=C/c3ccc(-c4cccc(F)c4)cn3)[C@@]3(CC[C@H]12)CO3 — 1.26 log units higher, 5.52
- C[C@@]1(/C=C/c2ccc(-c3cccc(F)c3)cn2)[C@H]2CC[C@@H]3COC(=O)[C@H]3[C@]2(C)CC[C@@H]1O — lower, < 4.00
- C[C@@]1(/C=C/c2ccc(-c3cccc(F)c3)cn2)[C@@H](OS(C)(=O)=O)CC[C@@]2(C)[C@@H]3C(=O)OC[C@H]3CC[C@H]12 — lower, < 4.00
- CC1CC[C@@H]2[C@](C)(C=O)[C@H](O)CC[C@@]2(C)[C@@H]1/C=C/c1ccc(-c2cccc(F)c2)cn1 (single isomer, unassigned) — 1.56 log units higher, 5.82
- CO[C@@H]1CC[C@]2(C)[C@H](CC[C@@]3(CO3)[C@H]2/C=C/c2ccc(-c3cccc(F)c3)cn2)[C@]1(C)CO — 0.59 log units higher, 4.85
- C[C@]1(/C=C/c2ccc(-c3cccc(F)c3)cn2)[C@H]2CC[C@@H]3COC(=O)[C@H]3[C@]2(C)CC[C@H]1OC(N)=O — 0.42 log units higher, 4.68
- C[C@@]12CC[C@@H](O)[C@@](C)(C(=O)O)[C@H]1CC[C@@]1(CO1)[C@H]2/C=C/c1ccc(-c2cccc(F)c2)cn1 — 0.28 log units higher, 4.54
- C[C@H]1CC[C@@H]2C(C)(C)C=CC[C@@]2(C)[C@@H]1/C=C/c1ccc(-c2cccc(F)c2)cn1 — lower, < 4.00
- C[C@]1(CN)[C@H]2CC[C@@]3(CO3)[C@@H](/C=C/c3ccc(-c4cccc(F)c4)cn3)[C@]2(C)CC[C@H]1O — 0.38 log units higher, 4.64
- C[C@@]1(C=O)[C@H](O)CC[C@@]2(C)[C@H](/C=C/c3ccc(-c4cccc(F)c4)cn3)[C@@H](C3SCCS3)CC[C@H]12 — lower, < 4.00

Each compound was assayed on Plasma (assay: Stability in Wistar rat assessed as parent compound level in plasma at 10 mg/kg, po administered as single dose measured at 3 hrs post dose by LC-HRMS analysis). Conditions: in vivo.
Format: ADME, organism-based
Summary of the method: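 Rats dosed orally at 10 mg/kg or 5 mg/kg. Plasma taken at 3.0 h after dosing. Parent and metabolites detected by extracted ion chromatograms.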

For `C[C@@]1(C=O)[C@H](O)CC[C@@]2(C)[C@H](/C=C/c3ccc(-c4cccc(F)c4)cn3)[C@@]3(CC[C@H]12)CO3`, the Stability was “Unstable”.
